We go through 16 compounds from ChEMBL document CHEMBL3414532 (J Med Chem, 2015).

The target in series [1] is T1, Human immunodeficiency virus type 1 reverse transcriptase (Human immunodeficiency virus 1, UniProt Q72547). Put plainly: Inhibition of HIV1 recombinant reverse transcriptase associated catalytically active RNase H domain assessed as reduction in RNA 5' end directed cleavage using HTS-3 RNA/DNA duplex substrate by fluorescence assay.
Series [2] is described as follows: Therapeutic index, ratio of CC50 for human HeLa P4/R5 cells to EC50 for HIV infected in human HeLa P4/R5 cells. The format is cell-based. The conditions noted are these: read-out: Ratio CC50/EC50.
The target of series [3] is T1, Human immunodeficiency virus type 1 reverse transcriptase. Put plainly: Inhibition of HIV1 recombinant reverse transcriptase associated catalytically active RNase H domain assessed as reduction in internal cleavage using HTS-1 RNA/DNA duplex substrate by fluorescence assay.
The test system of series [4] is Human immunodeficiency virus. Put plainly: Antiviral activity against HIV infected in human HeLa P4/R5 cells pre-incubated for 16 hrs before virus infection and measured 48 hrs post virus infection by fluorescence-based beta-galactosidase detection assay. Particulars: Human immunodeficiency virus 1, P4/R5. The format is functional, organism-based. In short, it runs like this: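 P4R5 indicator cells (expressing CD4, CXCR4, CCR5 and an HIV LTR-driven β-galactosidase reporter) seeded at 5 × 10^3 per well in DMEM/10% FBS with puromycin (0.5 μg/mL). Drug added 16 h before HIV exposure, then 48 h further incubation. Single replication cycle; infection read by fluorescence-based β-galactosidase detection. Highest concentration tested 50 μM; values are averages of two determinations.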

Series [5] concerns the target T1, Human immunodeficiency virus type 1 reverse transcriptase. Put plainly: Inhibition of reconstituted HIV1 RNase H using RNA/DNA duplex substrate by fluorescence assay.
Series [6] shares this target. Nature of the series: Inhibition of HIV1 recombinant reverse transcriptase associated catalytically active RNase H domain assessed as reduction in DNA 3' end directed cleavage using HTS-2 RNA/DNA duplex substrate by fluorescence assay.
The target is the same in series [7]. Nature of the series: Inhibition of HIV1 recombinant reverse transcriptase polymerase activity using [3H]TTP and poly(rA)-oligo(dT)16 substrate incubated for 20 mins by liquid scintillation spectrometry. In short, it runs like this: (§1)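 HIV RT (WT or NNRTI-resistant mutant, 10 nM) added to start reaction with 10 μM [3H]-TTP and 40 nM poly(rA)-oligo(dT)16 in 50 mM Tris-HCl pH 7.4, 60 mM KCl, 5 mM MgCl2; 20 min at 37 °C. Quenched with ice-cold 10% TCA/20 mM sodium pyrophosphate, glass-fiber filtered, washed with TCA and ethanol; incorporation counted by scintillation.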

The nature of series [8]: Toxicity against human HeLa P4/R5 cells. The format is cell-based.
The target in series [9] is Human immunodeficiency virus type 1 integrase (Human immunodeficiency virus 1, UniProt Q7ZJM1). Put plainly: Inhibition of HIV integrase pre-incubated for 10 mins before DNA substrate addition. In short, it runs like this: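 Strand transfer assay: 1 μM HIV integrase in 10 mM HEPES pH 7.5, 10% glycerol, 10 mM MnCl2, 1 mM DTT, with compound at 0.13–100 μM final in duplicate, preincubated 10 min at 25 °C. Started with biotin/Cy5-labelled oligo duplex, run 30 min at 37 °C, stopped with EDTA. Mean ± SD from at least three experiments.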
Sequence of Human immunodeficiency virus type 1 integrase (Q7ZJM1 whole entry): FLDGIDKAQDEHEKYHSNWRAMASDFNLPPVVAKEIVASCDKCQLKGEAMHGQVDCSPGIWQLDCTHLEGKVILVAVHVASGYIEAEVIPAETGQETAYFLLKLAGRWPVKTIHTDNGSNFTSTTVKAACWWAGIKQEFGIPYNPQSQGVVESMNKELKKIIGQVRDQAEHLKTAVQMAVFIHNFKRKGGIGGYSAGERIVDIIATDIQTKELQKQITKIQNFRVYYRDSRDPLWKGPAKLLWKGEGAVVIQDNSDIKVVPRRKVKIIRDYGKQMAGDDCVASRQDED

Series [10] is described as follows: Inhibition of Moloney murine leukemia virus reverse transcriptase associated RNase H pre-incubated for 10 mins before HTS-1 RNA/DNA duplex substrate addition by fluorescence assay. In short, it runs like this: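 Preincubated 10 min at room temperature, then started with 100 nM HTS-1 duplex. IC50 at curve midpoint; duplicates, at least two experiments.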
A short description of series [11]: Selectivity index, ratio of IC50 for HIV integrase to IC50 for HIV1 recombinant reverse transcriptase associated catalytically active RNase H-mediated domain internal cleavage activity.
A short description of series [12]: Inhibition of Escherichia coli RNase H pre-incubated for 10 mins before HTS-1 RNA/DNA duplex substrate addition by fluorescence assay. In short, it runs like this:
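E. coli RNase H at 4 nM with 6 mM MgCl2 and inhibitor at 1, 7 or 30 μM (2% DMSO final) in 50 mM Tris pH 7.8, 50 mM NaCl. Preincubated 10 min at room temperature, then started with 100 nM HTS-1 (fluorescein/Dabcyl RNA/DNA duplex). IC50 taken at curve midpoint; duplicates, at least two independent experiments.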

Series [13] concerns the target T2, Human immunodeficiency virus type 1 reverse transcriptase (Human immunodeficiency virus 1, UniProt Q72547, Y181C). Nature of the series: Inhibition of HIV1 reverse transcriptase Y181C mutant associated RNase H domain activity assessed as reduction in internal cleavage using HTS-1 RNA/DNA duplex substrate by fluorescence assay.
For series [14], the target named is Gag-Pol polyprotein (Moloney murine leukemia virus isolate Shinnick, UniProt P03355). Nature of the series: Inhibition of Moloney murine leukemia virus reverse transcriptase polymerase activity using Td100/Pd18 DNA-DNA substrate incubated for 30 mins by fluorescence assay.
For series [15], the target named is T3, Human immunodeficiency virus type 1 reverse transcriptase (Human immunodeficiency virus 1, UniProt Q72547, K103N/L100I). Put plainly: Inhibition of HIV1 reverse transcriptase L100I/K103N mutant polymerase activity using [3H]TTP and poly(rA)-oligo(dT)16 substrate incubated for 20 mins by liquid scintillation spectrometry. In outline: as §1
The target in series [16] is T3, Human immunodeficiency virus type 1 reverse transcriptase. Put plainly: Inhibition of HIV1 reverse transcriptase L100I/K103N mutant associated RNase H domain activity assessed as reduction in internal cleavage using HTS-1 RNA/DNA duplex substrate by fluorescence assay.
The target of series [17] is T2, Human immunodeficiency virus type 1 reverse transcriptase. Put plainly: Inhibition of HIV1 reverse transcriptase Y181C mutant polymerase activity using [3H]TTP and poly(rA)-oligo(dT)16 substrate incubated for 20 mins by liquid scintillation spectrometry. In outline: as §1
Series [18] shares this target. Nature of the series: Inhibition of HIV1 reverse transcriptase Y181C mutant associated RNase H domain activity assessed as reduction in reduction in DNA 3' end directed cleavage using HTS-2 RNA/DNA duplex substrate by fluorescence assay.
The target of series [19] is T3, Human immunodeficiency virus type 1 reverse transcriptase. Nature of the series: Inhibition of HIV1 reverse transcriptase L100I/K103N mutant associated RNase H domain activity assessed as reduction in reduction in DNA 3' end directed cleavage using HTS-2 RNA/DNA duplex substrate by fluorescence assay.

Usually IC50 stands for the point on the concentration scale where inhibition reaches its midpoint. The term EC50 denotes the concentration at which the effect is half-maximal. Usually CC50 stands for the concentration giving 50% cytotoxicity. Read a high CC50 as better tolerance by the cells. Turning to `O=C1Cc2cc(Cc3ccc(-c4cccs4)cc3)ccc2C(=O)N1O`, the IC50 in [1] is 2700 nM; in series [3] it was 2700 nM; in series [5], 700 nM; in [6], 2000 nM; in [7], 1500 nM; in [9] it was more than 100000 nM. Besides, the selectivity ratio in [2] was more than 4. For the same compound, in series [4], the EC50 amounted to 13000 nM. Further, the CC50 in [8] (HeLa P4/R5 cells) was more than 50000 nM.

For `O=C1Cc2cc(Cc3ccc(C4CC4)cc3)ccc2C(=O)N1O`, the IC50 in series [1] is 900 nM; in series [3], 600 nM; in [5], 900 nM; in series [6], 800 nM; in series [9] it was 3800 nM; in series [10] it was more than 30000 nM.

`O=C1Cc2cc(Cc3ccc(F)cc3)ccc2C(=O)N1O`: the IC50 came to 1200 nM in series [1]; 1300 nM in [3]; 500 nM in series [5]; 800 nM in [6]; 2300 nM in [7]; 36000 nM in series [9]. Also, the selectivity ratio in [2] is more than 4. In [4], this compound showed an EC50 of 13000 nM. Also, the Ratio IC50 in series [11] is 28. This compound yielded a CC50 in series [8] (HeLa P4/R5 cells) of more than 50000 nM.

Consider `O=C1Cc2cc(Cc3ccc(-c4ccc(F)cc4)cc3)ccc2C(=O)N1O`, for which the IC50 in series [1] is 5000 nM; in series [3] it was 5400 nM; in [5], 2800 nM; in [12], 2900 nM; in series [6], 4900 nM; in series [9], more than 100000 nM. Moreover, the IC50 in series [10] is more than 30000 nM. In series [4], this compound came in with an EC50 of 10000 nM.

Consider `O=C1Cc2cc(Cc3ccc(-c4ccncc4)cc3)ccc2C(=O)N1O`, for which the results for the IC50 in series [5], in series [12] and in series [10] were 800 nM, 4000 nM and more than 30000 nM, respectively.

As to `N#Cc1ccc(-c2ccc(Cc3ccc4c(c3)CC(=O)N(O)C4=O)cc2)cc1`, the IC50 is 900 nM in series [1]; 900 nM in [3]; 500 nM in series [5]; 3200 nM in series [12]; 900 nM in series [6]; more than 100000 nM in [9]. The concentration for half-maximal inhibition (IC50) in series [10] is more than 30000 nM. The compound further came in with an EC50 in [4] of 13000 nM. For the same compound, the CC50 in series [8] (HeLa P4/R5 cells) was more than 50000 nM.

Turning to `CS(=O)(=O)c1ccc(-c2ccc(Cc3ccc4c(c3)CC(=O)N(O)C4=O)cc2)cc1`, the results for the half-inhibitory concentration (IC50) in series [12] and in series [10] were 7200 nM and more than 30000 nM, respectively.

`NC(=O)c1ccc(-c2ccc(Cc3ccc4c(c3)CC(=O)N(O)C4=O)cc2)cc1`: the IC50 in [5] was 1500 nM.

With `O=C1Cc2cc(Cc3ccc(-c4ccc(F)cc4F)cc3)ccc2C(=O)N1O`, the IC50 was 1400 nM in series [1]; 1500 nM in series [3]; 700 nM in series [5]; 900 nM in series [6]; 2000 nM in series [7]; more than 100000 nM in series [9]. In addition, in [2], the selectivity ratio was more than 4. The same compound returned a half-maximal effective concentration (EC50) in series [4] of 13000 nM. Further, the CC50 in series [8] (HeLa P4/R5 cells) is more than 50000 nM.

Consider `NS(=O)(=O)c1ccc(-c2ccc(Cc3ccc4c(c3)CC(=O)N(O)C4=O)cc2)cc1`, for which the IC50 in [1] worked out at 500 nM; in series [3], 400 nM; in series [5], 400 nM; in series [12] it was 2500 nM; in [13], 200 nM; in series [6], 500 nM. Moreover, the IC50 was determined as 500 nM in series [7]; 2400 nM in series [14]; 200 nM in series [15]; 400 nM in series [16]; 300 nM in [17]; 3600 nM in series [9]. Besides, the values for the IC50 in series [18], in series [19] and in series [10] were 300 nM, 300 nM and more than 30000 nM, respectively. In addition, in [11], the Ratio IC50 was found to be 9.

The compound `COc1ccc(-c2ccc(Cc3ccc4c(c3)CC(=O)N(O)C4=O)cc2)cc1` displayed an EC50 in series [4] of 10000 nM.

`O=C1Cc2cc(Cc3ccccc3)ccc2C(=O)N1O`: the IC50 amounted to 1100 nM in [1]; 1300 nM in series [3]; 1100 nM in [5]; 6500 nM in [12]; 1400 nM in [6]; 1700 nM in series [7]. The IC50 in series [14] was 3200 nM; in [9] it was 3800 nM; in series [10] it was more than 30000 nM. Besides, the Ratio IC50 in series [11] came to 2.9.

Turning to `O=C1Cc2cc(Cc3ccc(C(F)(F)F)cc3)ccc2C(=O)N1O`, the half-inhibitory concentration (IC50) was 2000 nM in series [1]; 1500 nM in series [3]; 1200 nM in [5]; 1100 nM in [6]; more than 100000 nM in [9]; more than 30000 nM in series [10]. Also, in series [4], the response was half-maximal at 6200 nM (EC50). This compound also came in with a CC50 in series [8] (p4/r5) of 50000 nM.

Consider `COc1ccc(-c2ccc(Cc3ccc4c(c3)CC(=O)N(O)C4=O)cc2)cc1F`, for which the IC50 in [1] was 1200 nM; in [3], 2200 nM; in series [5] it was 700 nM; in [6], 1800 nM; in [7] it was 1900 nM; in series [9], more than 100000 nM. In addition, in series [2], the selectivity ratio is more than 4. The EC50 in [4] was 13000 nM. Moreover, the CC50 in series [8] (HeLa P4/R5 cells) was more than 50000 nM.

On to `O=C1Cc2cc(Cc3ccc(-c4ccccc4)cc3)ccc2C(=O)N1O`, for which the IC50 in series [1] was 900 nM; in [3] it was 800 nM; in [5], 500 nM; in series [12], 3400 nM; in series [6], 600 nM; in [9] it was more than 100000 nM. In series [10], this compound gave an IC50 of more than 30000 nM. This compound also showed an EC50 in [4] of 3000 nM. Besides, the CC50 in series [8] (p4/r5) worked out at 50000 nM.

Consider `O=C1Cc2cc(Cc3ccc(Cl)cc3)ccc2C(=O)N1O`, for which the IC50 in series [9] is 4400 nM; in series [10], more than 30000 nM.
